{"source": "PubChem BioAssay AID1217", "about": "(Sanford-Burnham Center for Chemical Genomics, 2008)", "note": "Among all 190,000 compounds or so, about 1,300 (0.68%) were called active. The list comes from a sample in which actives are over-represented; it also holds similar structures and randomly drawn compounds. Unmarked numbers belong to inactive results.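 How the source made its calls: active means primary screen inhibition at 20 µM above a set limit (cut at about 50% in these data); inactive means the rest.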", "data": [{"system": "diaphorase (Clostridium kluyveri)", "assay": "diaphorase inhibitors and chemical oxidizers, primary screen, counter-screen for diaphorase-coupled primary assays, biochemical, uHTS, resorufin fluorescence (AID 1217);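 further: plate controls were DMSO with full reaction for no effect and wells lacking NADH for full effect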", "conditions": "diaphorase resazurin-to-resorufin fluorescence, NADH, 16 min; at 20 µM; active compounds read high; bacterial (C. kluyveri) enzyme, not human", "summary_of_the_method": "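Test system: Clostridium kluyveri diaphorase enzyme / Quantity: diaphorase at 0.14 U/mL in enzyme working solution / Incubation: 16-min room-temperature incubation before reading / Benchmarks: NADH-free wells as positive control, DMSO-only neutral wells / Signal: resorufin fluorescence 544/590 nm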", "values": [{"smiles": "Cc1ccc(N(C(=O)Cc2cccs2)C2C=CS(=O)(=O)C2)cc1Cl", "note": "(centres undefined)", "inhibition": "12.1%"}, {"smiles": "COc1cccc(CNn2cn[nH]c2=S)c1OCc1ccccc1", "inhibition": "79.8% (active)"}, {"smiles": "OCCC1CN(Cc2cccc(OC3CCCC3)c2)CCN1Cc1ccsc1", "note": "(centres undefined)", "inhibition": "8.6%"}, {"smiles": "Cc1cccc(NC(=O)Nc2ccc3c(c2)OCO3)n1", "inhibition": "18.3%"}, {"smiles": "CCc1cccc(NC(=O)CCNS(=O)(=O)c2cccc3nonc23)c1", "inhibition": "6.4%"}, {"smiles": "Cc1cc(-c2csc(N)n2)c(C)n1-c1ccccc1", "inhibition": "19.9%"}, {"smiles": "CN(C)CCN=c1cc(-c2ccccc2)oc2ccc(Cl)cc12", "inhibition": "-1.4%"}, {"smiles": "CC(C)(C)NC(=O)COc1ccc(CNc2ccc3[nH]c(=O)[nH]c3c2)cc1", "inhibition": "54.2% (active)"}, {"smiles": "Brc1ccc(CSc2ccc(-c3ccco3)nn2)cc1", "inhibition": "6.5%"}, {"smiles": "CN(CCc1cn[nH]c1)C(=O)CC1C(=O)NCCN1Cc1cccc(Oc2ccccc2)c1", "note": "(centres undefined)", "inhibition": "8.5%"}, {"smiles": "Cc1ccc(S(=O)(=O)CC(=O)Nc2c(C)n(C)n(-c3ccccc3)c2=O)cc1", "inhibition": "-0.5%"}, {"smiles": "C(=N/Nc1cc(N2CCOCC2)nc(N2CCOCC2)n1)/c1ccccc1", "inhibition": "65.9% (active)"}, {"smiles": "Cc1c(CN2CCCC(C(=O)c3cccc(Cl)c3)C2)c(=O)n(-c2ccccc2)n1C", "note": "(centres undefined)", "inhibition": "15.1%"}, {"smiles": "Cc1ccc(-n2[nH]c(C)c(/C=N/NC(=O)c3cccc([N+](=O)[O-])c3)c2=O)cc1C", "inhibition": "22%"}, {"smiles": "CC(C)(C)C1CCC(C(=O)Nc2cccnc2)CC1", "note": "(centres undefined)", "inhibition": "6.1%"}, {"smiles": "CC(=O)Nc1ccc(S(=O)(=O)NC(C)C(=O)OCC(=O)NC2CCCC2)cc1", "note": "(centres undefined)", "inhibition": "6.2%"}, {"smiles": "Cc1ccc(S(=O)(=O)N/N=C\\c2cc3c(cc2[N+](=O)[O-])OCO3)cc1", "inhibition": "37.8%"}, {"smiles": "COc1ccc(C(=O)NC(=S)NNC(=O)c2c(-c3ccccc3)noc2C)cc1", "inhibition": "38.4%"}, {"smiles": "CCOc1ccc(CN2CCCN(C)CC2)cc1", "inhibition": "76.8% (active)"}, {"smiles": "N#CC1(NC(=O)COc2ccc3oc4ccccc4c3c2)CCCCC1", "inhibition": "-0.7%"}, {"smiles": "O=c1c(-c2ccccc2)coc2cc(O)ccc12", "inhibition": "-8.4%"}, {"smiles": "CC(C)N1CCC(N2CCN(Cc3cccnc3)CC2CCO)CC1", "note": "(centres undefined)", "inhibition": "-0.8%"}, {"smiles": "COc1ccc(-c2csc(Nc3ccccn3)n2)cc1", "inhibition": "10.1%"}, {"smiles": "CN(CC#CCC(c1ccccc1)c1ccccc1)C(C)(C)C", "inhibition": "17.9%"}, {"smiles": "O=[N+]([O-])c1cccc(-c2nnc3c4ccccc4c4ccccc4n23)c1", "inhibition": "3.7%"}, {"smiles": "COc1cccc(-c2ccc(C#N)c(SCC(=O)NCCc3ccc(Cl)cc3)n2)c1", "inhibition": "7%"}, {"smiles": "Fc1ccccc1N=C1Nc2cccc3cccc1c23", "inhibition": "12.1%"}, {"smiles": "CCOC(=O)N1CCN(C(=O)Cc2ccc(-n3c(=S)[nH]c4ccccc4c3=O)cc2)CC1", "inhibition": "51.3% (active)"}, {"smiles": "S=c1[nH]nc(-c2cccs2)n1/N=C/c1cccs1", "inhibition": "51.3% (active)"}, {"smiles": "Clc1ccccc1CSc1nnc(-c2ccco2)c(-c2ccco2)n1", "inhibition": "46.2%"}, {"smiles": "Cc1cc(=O)[nH]c(=S)[nH]1", "inhibition": "5.9%"}, {"smiles": "COc1ccc(CNC(=O)CN(Cc2ccc(Cl)cc2)S(C)(=O)=O)cc1", "inhibition": "12.3%"}, {"smiles": "O=C(COC(=O)c1cc([N+](=O)[O-])ccc1NCc1ccccc1)NC1CCCCC1", "inhibition": "3%"}, {"smiles": "Cc1ccc(NC(=O)c2sc3nc(N)c(C#N)cc3c2N)cc1", "inhibition": "18.4%"}, {"smiles": "CC(/C=N/NC(=O)c1cc(-c2ccc3ccccc3c2)n[nH]1)=C\\c1ccco1", "inhibition": "5.2%"}, {"smiles": "CC(C)(C)NC(=O)C(=O)NN=C1CCCCCCC1", "inhibition": "3.8%"}, {"smiles": "CC1CC1C(=O)OCC(=O)c1c(N)n(C)c(=O)n(C)c1=O", "note": "(centres undefined)", "inhibition": "-19.7%"}, {"smiles": "CCSC1=NCCN1S(=O)(=O)c1ccc(F)cc1", "inhibition": "-9.8%"}, {"smiles": "O=C(/C=C/c1ccc(F)cc1)NC(=S)NNC(=O)c1cccnc1", "inhibition": "67.6% (active)"}, {"smiles": "C/C(=N\\Nc1ccc([N+](=O)[O-])cc1)c1ccc(-n2nncc2C(C)(C)C)cc1", "inhibition": "5%"}, {"smiles": "Cc1cc(C)cc(NC(=O)Cn2cnc3c(nnn3Cc3ccc(F)cc3)c2=O)c1", "inhibition": "1.8%"}, {"smiles": "CN(C)NC(=O)C(NC(=O)c1ccc(N)cc1)C12CC3CC(CC(C3)C1)C2", "note": "(centres undefined)", "inhibition": "4.7%"}, {"smiles": "COc1ccc(NC(=O)Nc2ccc3nc(C)c(C)nc3c2)cc1", "inhibition": "13.6%"}, {"smiles": "O=C(CSc1ccc(-c2ccco2)nn1)NCc1ccc2c(c1)OCO2", "inhibition": "18.6%"}, {"smiles": "O=C(Nc1cc(N2CCOCC2)ncn1)NC1(C(F)(F)F)Oc2ccc(Cl)cc2O1", "note": "(centres undefined)", "inhibition": "62.6% (active)"}, {"smiles": "CCN(CC)CCN(C(=O)c1cccc([N+](=O)[O-])c1)c1nc2ccc(OC)cc2s1", "inhibition": "9.6%"}, {"smiles": "COc1ccccc1C1=Nc2cccc3cccc(c23)N1", "inhibition": "63.5% (active)"}, {"smiles": "CN(c1ccc(C(=O)NCc2ccccn2)cc1)S(C)(=O)=O", "inhibition": "5.3%"}, {"smiles": "OC(C#CCN1CCOCC1)(c1ccccc1)C1CCCCC1", "note": "(centres undefined)", "inhibition": "-10.7%"}, {"smiles": "CC(C)c1ccc(Nc2nnc(SCC(=O)c3nnc(-c4ccccc4)o3)s2)cc1", "inhibition": "18.8%"}, {"smiles": "Cc1ccc(/C=N\\n2c(-c3ccccc3)n[nH]c2=S)s1", "inhibition": "19.9%"}, {"smiles": "O=C1CC(=O)Nc2cc(S(=O)(=O)N3CCN(c4cccc(C(F)(F)F)c4)CC3)ccc2N1", "inhibition": "0.3%"}, {"smiles": "CC(/C=N/NC(=O)c1ccncc1)=C\\c1ccco1", "inhibition": "5.5%"}, {"smiles": "Cc1ccnc(-n2sc3ccccc3c2=O)n1", "inhibition": "57% (active)"}, {"smiles": "COc1cccc(-n2cc(C(=O)O)c3ccccc3c2=O)c1", "inhibition": "6.7%"}, {"smiles": "CC(=O)Nc1ccc(NC(=O)c2sc3nc4c(c(-c5ccc(C)cc5)c3c2N)CCC4)cc1", "inhibition": "51.1% (active)"}, {"smiles": "Cc1c(Cl)cccc1NC(=O)CSc1ccc(-c2cccnc2)nn1", "inhibition": "-1.3%"}, {"smiles": "Cc1ccnc(N2CCC(C(=O)NC3CCCCCC3)CC2)n1", "inhibition": "0.8%"}, {"smiles": "O=C(Oc1cccc(NC2=NS(=O)(=O)c3ccccc32)c1)c1ccncc1", "inhibition": "50.9% (active)"}, {"smiles": "C=CCOc1c(CNn2cn[nH]c2=S)cccc1OC", "inhibition": "39.3%"}, {"smiles": "Cc1nn2c3ccccc3nc2n(C)c1=O", "inhibition": "15.5%"}, {"smiles": "O=C(C(Cl)Cl)N1CCN(c2ccccn2)CC1", "inhibition": "3%"}, {"smiles": "CCC(C)(C)N=C(NC#N)Nc1cccnc1", "inhibition": "59.6% (active)"}, {"smiles": "CCc1ccc(N(CC(=O)Nc2sc3c(c2C(=O)OC)CCCC3)S(C)(=O)=O)cc1", "inhibition": "28.6%"}, {"smiles": "COCCCNC(=S)NC(=O)c1ccc([N+](=O)[O-])cc1", "inhibition": "9.4%"}, {"smiles": "Cc1nn(C)cc1C(=O)Nc1ccccc1Br", "inhibition": "13.9%"}, {"smiles": "Cc1nccn1CC(=O)N/N=C/c1ccc(O)c(O)c1", "inhibition": "50.4% (active)"}, {"smiles": "Oc1ccccc1/C=N/n1c(-c2cccs2)n[nH]c1=S", "inhibition": "35.3%"}, {"smiles": "COC(=O)c1ccc(/C=N\\n2c(C)nnc2C)cc1", "inhibition": "-6.4%"}, {"smiles": "CCN(CC)c1ccc(C(=O)N/N=C/c2ccc(N3CCOCC3)cc2)cc1", "inhibition": "14.2%"}, {"smiles": "COC(=O)/C=C\\C(=O)Nc1cccc([N+](=O)[O-])c1", "inhibition": "-5.8%"}, {"smiles": "O=C(NCc1ccccn1)c1cc(-c2ccccc2Cl)on1", "inhibition": "4.9%"}, {"smiles": "CC(=O)Nc1ccc(S(=O)(=O)N(CCc2ccccc2)CC(=O)N/N=C/c2ccc(C(=O)O)cc2)cc1", "inhibition": "0.3%"}, {"smiles": "CCn1c(O)c(N=NC2=NC(=O)CS2)c2cc(C)ccc21", "inhibition": "86.4% (active)"}, {"smiles": "Cc1ccccc1N/N=C/c1ccc(N2CCOCC2)cc1", "inhibition": "13.9%"}, {"smiles": "CCOc1ccc(-n2c(O)c(/C=N/c3ccnn3Cc3ccncc3)c3ccccc3c2=O)cc1", "inhibition": "-12.9%"}, {"smiles": "COc1ccc(/C=C(\\NC(=O)c2ccc(OC)c(OC)c2)C(=O)NCCc2c[nH]c3ccccc23)cc1", "inhibition": "13.6%"}, {"smiles": "CCNCc1cc2cc(C)ccc2[nH]c1=O", "inhibition": "20%"}, {"smiles": "CCC1CCCCN1C(=O)CSc1nc2c(c(=O)n(C)c(=O)n2C)n1C", "note": "(centres undefined)", "inhibition": "6.8%"}, {"smiles": "O=C(COc1ccc(Cl)cc1)NCc1nnc(SCC(=O)NCC2CCCO2)o1", "note": "(centres undefined)", "inhibition": "3.2%"}, {"smiles": "Cc1ccc(NC(=O)CSc2nnc(CNC(=O)c3ccccc3F)o2)cc1", "inhibition": "-12.4%"}, {"smiles": "COc1ccc2c(c1)C(C)=CC(C)(C)N2C(=O)CNCc1ccc2c(c1)OCO2", "inhibition": "34.2%"}, {"smiles": "COc1cccc(NC(=O)c2ccc(S(=O)(=O)N(C)C)cc2)c1", "inhibition": "5.6%"}, {"smiles": "Cc1cc(C)nc(-n2nc(C)cc2NC(=O)c2ccc(F)cc2F)n1", "inhibition": "3.4%"}, {"smiles": "CCN1C(=O)c2cccc3c(N)ccc1c23", "inhibition": "57.3% (active)"}, {"smiles": "CCn1cc(C(=O)NCc2ccc3c(c2)OCO3)c2cc(OC)c(OC)cc2c1=O", "inhibition": "59.4% (active)"}, {"smiles": "CC(C)c1ccc(/C=C/C(=O)NNC(=O)c2cccnc2)cc1", "inhibition": "6.9%"}, {"smiles": "O=S(=O)(Nc1ccc2cn[nH]c2c1)c1ccccc1", "inhibition": "6.9%"}, {"smiles": "Cc1cccc(C(=O)NNC(=O)c2cccc([N+](=O)[O-])c2)c1", "inhibition": "10.9%"}, {"smiles": "C/C(O)=C\\c1nc(=O)c2c(C)cc(C)nc2n1-c1ccccc1", "inhibition": "13.4%"}, {"smiles": "C=CCN1C(=O)C(O)(CC(=O)c2ccc(Cl)cc2)c2ccccc21", "note": "(centres undefined)", "inhibition": "20%"}, {"smiles": "Cn1c(-c2ccco2)nc2cc3ccccc3cc21", "inhibition": "18.4%"}, {"smiles": "Cc1[nH]n(-c2ccccc2)c(=O)c1/C=N/NC(=O)c1ccoc1C", "inhibition": "50.1% (active)"}, {"smiles": "Cc1ccc(CNC(=O)Cn2c(=O)c3sccc3n(Cc3cccc([N+](=O)[O-])c3)c2=O)cc1", "inhibition": "-2.4%"}, {"smiles": "CCOC(=O)C1(CC2CCCCO2)CCN(Cc2nc(-c3cccs3)oc2C)CC1", "note": "(centres undefined)", "inhibition": "56.2% (active)"}, {"smiles": "O=C(Cc1ccccc1)NCC1OCCc2ccccc21", "note": "(centres undefined)", "inhibition": "24.1%"}, {"smiles": "NC(=O)c1sc2nc3c(c(-c4ccccc4)c2c1N)CCC3", "inhibition": "36.8%"}, {"smiles": "c1ccc(C2=Nc3cccc4cccc(c34)N2)cc1", "inhibition": "27%"}, {"smiles": "Cc1ccc(-c2n[nH]c(=S)n2/N=C/c2cc3c(cc2[N+](=O)[O-])OCO3)cc1", "inhibition": "69.3% (active)"}]}]}
